{"data": "Assay results from different studies", "ALOX5": "Polyunsaturated fatty acid 5-lipoxygenase (ALOX5, Homo sapiens, UniProt P09917)", "CDK11B": "Cyclin-dependent kinase 11B (CDK11B, Homo sapiens, UniProt P21127)", "note": "Compare with care: the assays were run in different laboratories."}
{"SMILES": "CCN(CC)CCCC[C@H](NC(=O)[C@H](CC(C)C)NC(=O)[C@H](C)NC(=O)[C@H](Cc1ccccc1)NC(=O)c1ccc(C(C)(C)C)cc1)C(=O)N[C@@H](CO)C(=O)OC", "target": "Bromodomain-containing protein 4, BD2 (BRD4, Homo sapiens, UniProt O60885)", "test": "thermal stability, DSF", "setting": "25 µM", "endpoint": "ΔTm", "result": "0.2 °C"}
{"SMILES": "N#Cc1ccc(NCCNCC(=O)N2N=CCC2C#N)nc1 (stereo not drawn)", "target": "Dipeptidyl peptidase 8 (Homo sapiens, UniProt Q6V1X1)", "test": "enzyme activity, inhibitor", "setting": "10 µM", "endpoint": "inhibition", "result": "15%"}
{"SMILES": "C[C@H](C(=O)N[C@H]1COc2ccccc2[C@@H]1S(C)(=O)=O)c1ccc(F)cc1", "target": "ALOX5", "test": "enzyme activity, inhibitor", "setting": "10 µM", "endpoint": "inhibition", "result": "13%"}
{"SMILES": "Cc1nn(C)cc1-c1nc2c(N3CCN(Cc4ccc(Cl)cc4)CC3)c(Cl)cnc2[nH]1", "target": "CDK11B", "test": "binding, competition with immobilised ligand", "setting": "1 µM", "endpoint": "remaining binding", "result": "100%"}
{"SMILES": "C#Cc1n[nH]c2c(-c3cn(C(C)c4ccccn4)c(=O)[nH]c3=O)cc(F)cc12 (stereo not drawn)", "target": "Protein kinase C alpha type (PRKCA, Homo sapiens, UniProt P17252)", "test": "enzyme activity, inhibitor", "setting": "1 µM", "endpoint": "inhibition", "result": "9.8%"}
{"SMILES": "COc1cc(Nc2ncc(F)c(Nc3ccc4c(n3)NC(=O)C(C)(C)O4)n2)cc(OC)c1OC", "target": "Mitogen-activated protein kinase kinase kinase 4 (MAP3K4, Homo sapiens, UniProt Q9Y6R4)", "test": "binding, competition with immobilised ligand", "setting": "10 µM", "endpoint": "inhibition", "result": "71%"}
{"SMILES": "c1ccc(C(NCCNC(c2ccccc2)c2ccccc2)c2ccccc2)cc1", "target": "ALOX5", "test": "enzyme activity, inhibitor", "setting": "10 µM", "endpoint": "inhibition", "result": "99%"}
{"SMILES": "COc1ncccc1-c1cnn2ccc(N3CCN(C(=O)OC(C)C)CC3)nc12", "target": "CDK11B", "test": "binding, competition with immobilised ligand", "setting": "1 µM", "endpoint": "remaining binding", "result": "89%"}
{"SMILES": "Nc1ncc(-c2nc(N3CCOCC3)nc(N3CCOCC3)n2)c(C(F)F)n1", "target": "Serine/threonine-protein kinase ICK (CILK1, Homo sapiens, UniProt Q9UPZ9)", "test": "binding, competition with immobilised ligand", "setting": "10 µM", "endpoint": "remaining binding", "result": "72%"}
